Results reported in ChEMBL document CHEMBL4840302, “Si113-prodrugs selectively activated by plasmin against hepatocellular and ovarian carcinoma” (Eur J Med Chem, 2021).
Converted amounts (≈) assume the structure as drawn. Each block holds one molecule with its values, some of them ahead of it. The source made the active and inactive calls. No cut-off for these calls is given here.

Experiments:
[1] = Aqueous solubility of the compound at 1 mg incubated for 24 hrs under shaking condition by LC-MS/MS analysis; format: physicochemical; conditions: water
[2] = Stability of the compound in human plasma assessed as half life at 3 mM measured up to 24 hrs by UV/LC-MS analysis; format: ADME, cell-free
[3] = Permeability of the compound at pH 7.4 at 500 uM incubated for 5 hrs by PAMPA based UV/LC-MS analysis; format: ADME; conditions: read-out: permeability
How it was run: (§1)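 Donor: compound diluted from 1 mM DMSO stock to 500 µM final in phosphate buffer (pH 7.4, 25 mM). Filter coated with 1% phosphatidylcholine in dodecane; acceptor 50% DMSO/phosphate buffer. 5 h at room temperature with gentle shaking. Donor and acceptor measured by UV/LC-MS; Papp and %MR calculated by equation. Three independent experiments.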

[4] = Drug concentration in naive BALB/C mouse liver at 21 mg/kg, ip administered as single dose incubated for 24 hrs followed by heparin treatment by LC-MS/MS analysis; format: ADME, organism-based; conditions: in vivo
How it was run: (§2)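 Healthy male BALB/c mice, 4–6 weeks old, given a single i.p. 21 mg/kg prodrug dose in saline. At 24 h, heparin i.p. (5000 U/kg), then sacrifice under CO2. Organs homogenised with acetonitrile containing internal standard, centrifuged, filtered and quantified by LC-MS/MS against calibration curves. n = 3 per time point.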

[5] = Drug concentration in naive BALB/C mouse kidney at 21 mg/kg, ip administered as single dose incubated for 24 hrs followed by heparin treatment by LC-MS/MS analysis; format: ADME, organism-based; conditions: in vivo; how it was run: as §2
plasmin = plasmin (Homo sapiens, UniProt P00747); assay: Stability of the compound in human plasmin solution assessed as half life at 7.5 mM measured up to 24 hrs by UV/LC-MS analysis; format: ADME
plasmin, sequence (P00747 97-580 limits assumed): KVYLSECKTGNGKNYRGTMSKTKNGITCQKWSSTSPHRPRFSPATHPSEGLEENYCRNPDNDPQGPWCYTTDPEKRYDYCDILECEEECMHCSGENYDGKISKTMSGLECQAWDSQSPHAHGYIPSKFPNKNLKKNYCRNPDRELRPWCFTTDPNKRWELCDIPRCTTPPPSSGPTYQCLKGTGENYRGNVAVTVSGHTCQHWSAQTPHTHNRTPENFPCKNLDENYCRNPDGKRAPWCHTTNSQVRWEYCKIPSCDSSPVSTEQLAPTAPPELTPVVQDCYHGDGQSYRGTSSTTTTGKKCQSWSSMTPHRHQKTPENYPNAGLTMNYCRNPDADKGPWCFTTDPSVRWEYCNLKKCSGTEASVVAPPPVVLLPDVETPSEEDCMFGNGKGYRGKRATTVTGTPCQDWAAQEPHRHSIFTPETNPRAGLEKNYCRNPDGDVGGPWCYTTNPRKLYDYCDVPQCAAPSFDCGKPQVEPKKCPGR
plasmin, sequence (P00747 581-810 limits assumed): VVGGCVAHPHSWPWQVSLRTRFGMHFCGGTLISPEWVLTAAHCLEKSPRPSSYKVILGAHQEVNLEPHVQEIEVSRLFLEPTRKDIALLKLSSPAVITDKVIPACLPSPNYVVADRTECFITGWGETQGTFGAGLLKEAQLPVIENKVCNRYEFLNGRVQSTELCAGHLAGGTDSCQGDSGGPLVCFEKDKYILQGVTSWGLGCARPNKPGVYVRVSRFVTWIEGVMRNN
How it was run: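 Human plasmin mixed with Tris buffer (pH 7.4, 100 mM) and prodrug (7.5 mM DMSO stock), incubated at 37 °C. Samples taken from 0 to 24 h, quenched with cold acetonitrile and centrifuged; analysed by UV/LC-MS. t1/2 is time to 50% hydrolysis.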

[6] = Permeability of the compound at pH 7.4 assessed as membrane retension at 500 uM incubated for 5 hrs by PAMPA based UV/LC-MS analysis; format: ADME; conditions: pH 7.4, 5 h; how it was run: as §1
A2780 [7] = assay: Cytotoxicity against human A2780 cells assessed as reduction in cell viability measured after 72 hrs by MTT assay; format: functional, cell-based; conditions: A2780, 72 h
How it was run: (§3)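 HepG2, Huh-7 or A2780 cells in DMEM with 10% FBS, 37 °C, 5% CO2. 2.5 × 10^4 cells seeded per well; compounds in DMSO added next day at 0.1, 1.0, 10.0 and 100.0 µM for 24, 48 or 72 h. IC50 from MTT dose-response by sigmoid fit. Means ± S.D. of three independent experiments in triplicate.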

A2780TC [8] = assay: Antitumor activity against paclitaxel resistant human A2780TC cells xenografted in nude mouse assessed as reduction in tumor volume at 9.3 mg/kg/day, ip administered for 5 days/ week and measured every 7 days for 21 days in the presence of paclitaxel; format: functional, organism-based; conditions: time 21.0 day
[9] = Drug concentration in nude female mouse tumor mass xenografted with human A2780 cells at 9.5 mg/kg, ip administered as single dose incubated for 24 hrs followed by heparin treatment by LC-MS/MS analysis; format: ADME, organism-based, Neoplasm; conditions: in vivo
How it was run: (§4)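 Female nude mice, xenografted subcutaneously with 2.5 × 10^6 A2780TC cells or left non-xenografted, two per group. Single i.p. dose: Si113 9.5 mg/kg in DMSO or prodrug 21 mg/kg in saline. At 24 h, heparin i.p. (5000 U/kg), then sacrifice under CO2. Plasma, tumour and organs extracted with acetonitrile/internal standard and analysed by LC-MS/MS.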

A2780 [10] = assay: Cytotoxicity against human A2780 cells assessed as reduction in cell viability measured after 24 hrs by MTT assay; format: functional, cell-based; conditions: A2780, 24 h; how it was run: as §3
[11] = target: T1, Serine/threonine-protein kinase Sgk1 (Homo sapiens) (UniProt O00141); assay: Inhibition of Sgk1 (unknown origin) at 12.5 uM using peptide substrate incubated for 30 mins in the presence of ATP by scintillation counting method relative to control
T1 sequence (whole entry): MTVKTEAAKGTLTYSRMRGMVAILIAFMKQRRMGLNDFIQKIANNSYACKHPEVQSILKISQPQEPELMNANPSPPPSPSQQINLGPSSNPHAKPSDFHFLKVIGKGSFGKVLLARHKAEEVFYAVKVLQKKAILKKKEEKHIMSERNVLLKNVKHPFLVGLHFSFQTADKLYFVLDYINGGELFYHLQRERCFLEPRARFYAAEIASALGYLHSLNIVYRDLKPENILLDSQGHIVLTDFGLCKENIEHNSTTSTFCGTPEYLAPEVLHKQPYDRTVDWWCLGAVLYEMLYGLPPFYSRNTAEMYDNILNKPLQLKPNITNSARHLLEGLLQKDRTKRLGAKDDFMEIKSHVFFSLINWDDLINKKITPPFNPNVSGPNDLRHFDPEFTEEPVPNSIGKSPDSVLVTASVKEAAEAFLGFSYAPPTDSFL

Huh-7 [12] = assay: Cytotoxicity against human Huh-7 cells assessed as reduction in cell viability measured after 72 hrs by MTT assay; format: functional, cell-based; conditions: Huh-7, 72 h; how it was run: as §3
HepG2 [13] = assay: Cytotoxicity against human HepG2 cells assessed as reduction in cell viability measured after 72 hrs by MTT assay; format: functional, cell-based; conditions: HepG2, 72 h; how it was run: as §3
A2780 [14] = assay: Cytotoxicity against human A2780 cells assessed as reduction in cell viability measured after 48 hrs by MTT assay; format: functional, cell-based; conditions: A2780, 48 h; how it was run: as §3
HepG2 [15] = assay: Antitumor activity against human HepG2 cells xenografted in female nude mouse assessed as reduction in tumor growth at 9.5 mg/kg, ip administered for 5 days/week and measured every 7 days for 21 days; format: functional, organism-based; conditions: time 21.0 day, in the assay text read “administered daily” for “administered for 5 days/week”
How it was run: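 HepG2 cells (2.5 × 10^6, in 1:1 serum-free RPMI/Matrigel) injected subcutaneously in the dorsal posterior-lateral right region of 6-week-old female nude mice. Five mice per group, randomised. Dosing i.p. five days/week, started when tumours reached 100 mm3. Si113 was given in DMSO and prodrugs in saline, dosed to equal molar amounts. Caliper volume (π/6 × a2 × b) measured every 7 days; on day 21 tumours were excised and weighed.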

[16] = Metabolic stability in human liver microsomes assessed as parent compound remaining at 50 uM incubated for 1 hr in the presence of NADPH regenerating system by UV/LC-MS analysis; format: ADME, Microsome; conditions: read-out: Stability
How it was run: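 Human liver microsomes (0.2 mg/mL) with NADPH regenerating system and 50 µM compound in DMSO/phosphate buffer (pH 7.4, 25 mM), 1 h at 37 °C. Reaction quenched with acetonitrile and centrifuged; supernatant dried, taken up in methanol, and unmetabolised compound measured by UV/LC-MS. Three independent experiments.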

[17] = target: T1, Serine/threonine-protein kinase Sgk1 (Homo sapiens); assay: Inhibition of Sgk1 (unknown origin) at 0.6 uM using peptide substrate incubated for 30 mins in the presence of ATP by scintillation counting method relative to control
HepG2 [18] = assay: Cytotoxicity against human HepG2 cells assessed as reduction in cell viability measured after 24 hrs by MTT assay; format: functional, cell-based; conditions: HepG2, 24 h; how it was run: as §3
HepG2 [19] = assay: Cytotoxicity against human HepG2 cells assessed as reduction in cell viability measured after 48 hrs by MTT assay; format: functional, cell-based; conditions: HepG2, 48 h; how it was run: as §3
[20] = Drug concentration in nude female mouse ovarian tissue xenografted with human A2780 cells at 9.5 mg/kg, ip administered as single dose incubated for 24 hrs followed by heparin treatment by LC-MS/MS analysis; format: ADME, organism-based, Female gonad; conditions: in vivo; how it was run: as §4
Huh-7 [21] = assay: Cytotoxicity against human Huh-7 cells assessed as reduction in cell viability measured after 48 hrs by MTT assay; format: functional, cell-based; conditions: Huh-7, 48 h; how it was run: as §3
A2780TC [22] = assay: Antitumor activity against paclitaxel resistant human A2780TC cells xenografted in nude mouse assessed as reduction in tumor volume at 9.3 mg/kg/day, ip administered for 5 days/ week and measured every 7 days for 21 days; format: functional, organism-based; conditions: time 21.0 day
Huh-7 [23] = assay: Cytotoxicity against human Huh-7 cells assessed as reduction in cell viability measured after 24 hrs by MTT assay; format: functional, cell-based; conditions: Huh-7, 24 h; how it was run: as §3
[24] = Drug concentration in nude female mouse ovarian tissue xenografted with human A2780 cells at 21 mg/kg, ip administered as single dose incubated for 24 hrs followed by heparin treatment by LC-MS/MS analysis; format: ADME, organism-based, Female gonad; conditions: in vivo; how it was run: as §4
[25] = Drug concentration in nude female mouse tumor mass xenografted with human A2780 cells at 21 mg/kg, ip administered as single dose incubated for 24 hrs followed by heparin treatment by LC-MS/MS analysis; format: ADME, organism-based, Neoplasm; conditions: in vivo; how it was run: as §4
A2780TC [26] = assay: Antitumor activity against paclitaxel resistant human A2780TC cells xenografted in nude mouse assessed as reduction in tumor growth at 5 mg/kg/day, ip administered for 5 days/ week and measured every 7 days for 21 days; format: functional, organism-based; conditions: time 21.0 day

solubility thermodynamic at 24 h [1]: > 1000 µg/mL
half-life [2]: 276 min
Papp at 5 h, 500 µM [3]: 0.2 ×10⁻⁶ cm/s
Drug uptake [4]: 11.05 nmol/g
Drug uptake [5]: 3.01 nmol/g
half-life at 7500 µM (plasmin): 186 min
SMILES: C[C@@H](N)C(=O)N[C@@H](Cc1ccccc1)C(=O)N[C@@H](CCCCN)C(=O)NCCCCC(=O)OCCNc1nc(NCCc2ccccc2)c2cnn(/C=C/c3ccccc3)c2n1.O=C(O)C(F)(F)F.O=C(O)C(F)(F)F

permeability [6]: 86.2%
solubility thermodynamic at 24 h [1]: 0.4 µg/mL (≈ 0.999 µM)
Drug uptake [9]: 2.2 nmol/g
inhibition [11]: > 90%
Papp at 5 h, 500 µM [3]: 2.6 ×10⁻⁶ cm/s
remaining at 1 h, 50 µM [16]: 84%
inhibition [17]: 75%
Drug uptake [20]: 1.89 nmol/g
SMILES: OCCNc1nc(NCCc2ccccc2)c2cnn(/C=C/c3ccccc3)c2n1
IC50 (A2780 [7]): 3.47 µM
Activity (A2780TC [8]): Active
IC50 (A2780 [10]): 25.6 µM
IC50 (Huh-7 [12]): 580 nM
IC50 (HepG2 [13]): 3.15 µM
IC50 (A2780 [14]): 4.56 µM
Activity (HepG2 [15]): Active
IC50 (HepG2 [18]): 15.9 µM
IC50 (HepG2 [19]): 8.29 µM
IC50 (Huh-7 [21]): 1880 nM
Activity (A2780TC [22]): Active
IC50 (Huh-7 [23]): 2050 nM

Drug uptake [24]: 4.11 nmol/g
solubility thermodynamic at 24 h [1]: > 1000 µg/mL
half-life [2]: 18 min
Papp at 5 h, 500 µM [3]: 0.2 ×10⁻⁶ cm/s
Drug uptake [4]: 0.81 nmol/g
Drug uptake [25]: 5.69 nmol/g
Drug uptake [5]: 1.77 nmol/g
half-life at 7500 µM (plasmin): 90 min
SMILES: C[C@@H](N)C(=O)N[C@@H](Cc1ccccc1)C(=O)N[C@@H](CCCCN)C(=O)OCCNc1nc(NCCc2ccccc2)c2cnn(/C=C/c3ccccc3)c2n1.O=C(O)C(F)(F)F.O=C(O)C(F)(F)F

SMILES: CC(=O)O[C@H]1C(=O)[C@@]2(C)[C@H]([C@H](OC(=O)c3ccccc3)[C@]3(O)C[C@H](OC(=O)[C@H](O)[C@@H](NC(=O)c4ccccc4)c4ccccc4)C(C)=C1C3(C)C)[C@]1(OC(C)=O)CO[C@@H]1C[C@@H]2O
Activity (A2780TC [26]): inactive
